Assay results taken from PMC5609789 (Drug Design, Development and Therapy, 2017).

Assays:
Format in all cases: cell-based
[1] = system: MCF-7 breast cancer cells; experiment: MTT cell viability assay, MCF-7; details: Homo sapiens, MCF7, 24 h, read-out: IC50, Breast adenocarcinoma (MCF-7)
How it was run: (§1)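 Cells grown in RPMI 1640 with 10% FBS, penicillin and streptomycin at 37°C, 5% CO2. DMSO stocks were 10.0 mM. Seeded in triplicate at 1.0×10^4 cells/well; after 24 h, dosed 5.0–50.0 μM for 24 h. MTT (5.0 mg/mL) was added for 2 h at 37°C in the dark, formazan dissolved in DMSO, A579 read against 650 nm. IC50 reported as mean ± SEM, n=3. Not assigned if viability stayed above 50% at 50 μM.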

[2] = system: human mammary epithelial cells (HMECs); experiment: MTT cell viability assay, HMEC normal control; details: 24 h, read-out: IC50, HMECs (normal cells)
How it was run: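 Normal human mammary epithelial cells kept in mammary epithelial growth medium at 37°C, 5% CO2. Test compound was applied for 24 h over 5.0–50.0 μM (10.0 mM DMSO stocks), and viability was measured by MTT: 2 h in the dark at 37°C, DMSO solubilisation, read at 579/650 nm. Mean ± SEM of n=3; no IC50 assigned if viability stayed above 50% at 50 μM.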

[3] = system: EJ-28 urinary bladder cancer cells; experiment: MTT cell viability assay, EJ-28; details: Homo sapiens, EJ-28, 24 h, read-out: IC50, Bladder carcinoma (EJ-28)
How it was run: as §1

[4] = system: HSC-4 oral squamous cancer cells; experiment: MTT cell viability assay, HSC-4; details: Homo sapiens, HSC-4, 24 h, read-out: IC50, Oral squamous carcinoma (HSC-4)
How it was run: (§2)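 Cultured in DMEM with 10% FBS, penicillin/streptomycin, 37°C, 5% CO2. Cells plated in triplicate at 1.0×10^4/well. After 24 h, test compound was added at 5.0–50.0 μM (from 10.0 mM DMSO stocks) for 24 h. MTT reduction ran 2 h at 37°C in the dark, formazan was dissolved in DMSO, absorbance 579 nm (reference 650 nm). IC50 given as mean ± SEM (n=3), not assigned when viability remained >50% at 50 μM.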

HepG2 liver cancer cells = experiment: MTT cell viability assay, HepG2; details: Homo sapiens, HepG2, 24 h, read-out: IC50, Hepatocyte carcinoma (HepG2)
How it was run: as §2

[5] = system: PC-3 prostate cancer cells; experiment: MTT cell viability assay, PC-3; details: Homo sapiens, 24 h, read-out: IC50, Prostate carcinoma (PC-3)
How it was run: as §1

[6] = system: RT-112 urinary bladder cancer cells; experiment: MTT cell viability assay, RT-112; details: Homo sapiens, RT-112, 24 h, read-out: IC50, Bladder carcinoma (RT-112)
How it was run: as §1

[7] = system: MDA-MB-231 breast cancer cells; experiment: MTT cell viability assay, MDA-MB-231; details: Homo sapiens; for IC20: MDA-MB-231, read-out: IC20 (20% inhibitory concentration) on MDA-MB-231 cell line
How it was run: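 MDA-MB-231 cells (ATCC) grown in RPMI 1640 with 10% FBS, penicillin/streptomycin, 37°C, 5% CO2. Seeded in triplicate at 1.0×10^4 cells/well, then after 24 h exposed to 5.0–50.0 μM test compound (10.0 mM DMSO stock) for 24 h. MTT (5.0 mg/mL) was added for 2 h at 37°C in the dark, formazan dissolved in DMSO, and absorbance read at 579 nm (reference 650 nm). Mean ± SEM, n=3.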

Compound	IC50 [1]	IC50 [2]	IC50 [3]	IC50 [4]	IC50 (HepG2 liver cancer cells)	IC50 [5]	IC50 [6]	IC20 [7]	IC50 ([7]; MDA-MB-231, 24 h, read-out: IC50, Breast adenocarcinoma (MDA-MB-231))
C=CCc1cc(OC)c(O)c(OC)c1 [compound 2, 4-Allyl-2,6-dimethoxyphenol]	> 50 µM	> 50 µM	> 50 µM	> 50 µM	> 50 µM	> 50 µM	> 50 µM	48 µM	–
C=CCc1ccc(OC)cc1 [compound 5, 4-allyl anisole]	> 50 µM	> 50 µM	> 50 µM	> 50 µM	> 50 µM	> 50 µM	> 50 µM	32 µM	> 50 µM
